Assay results reported in ChEMBL document CHEMBL4033651, “Exploration of flexible phenylpropylurea scaffold as novel cardiac myosin activators for the treatment of systolic heart failure” (Eur J Med Chem, 2017).

Key:
Rattus norvegicus [1] = test: Positive inotropic activity in Sprague-Dawley rat heart assessed as heart rate at 8 ug/kg/min for 3 mins by echocardiographic analysis (reference value: 281 to 347 bpm); type: functional
Rattus norvegicus [2] = test: Positive inotropic activity in Sprague-Dawley rat heart assessed as ejection fraction at 8 ug/kg/min for 3 mins by echocardiographic analysis (reference value: 67.16 to 85.81%); type: functional
Procedure, shortened: (§1)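 Seven-week-old male Sprague-Dawley rats under 1.5 % isoflurane via nosecone. Drug given through a right internal jugular vein central line. Left ventricular fractional shortening and ejection fraction measured by echocardiography with and without sample, expressed as % increase.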

Rattus norvegicus [3] = test: Effect on hemodynamic parameters in Sprague-Dawley rat heart assessed as end-diastolic pressure at 16 ug/kg/min (reference value: 7.68 to 9.64 mmHg); type: functional
Rattus norvegicus [4] = test: Effect on hemodynamic parameters in Sprague-Dawley rat heart assessed as heart rate at 16 ug/kg/min (reference value: 274 to 322 bpm); type: functional
Rattus norvegicus [5] = test: Positive inotropic activity in Sprague-Dawley rat heart assessed as ejection fraction at 16 ug/kg/min for 3 mins by echocardiographic analysis (reference value: 67.16 to 85.81%); type: functional; procedure, shortened: as §1
Rattus norvegicus [6] = test: Effect on hemodynamic parameters in Sprague-Dawley rat heart assessed as dPdT max at 16 ug/kg/min (reference value: 4162 to 5214 mmHg/s); type: functional
Rattus norvegicus [7] = test: Effect on hemodynamic parameters in Sprague-Dawley rat heart assessed as end-systolic pressure at 16 ug/kg/min (reference value: 87.48 to 97.85 mmHg); type: functional
Rattus norvegicus [8] = test: Positive inotropic activity in Sprague-Dawley rat heart assessed as left ventricular internal diameter end systole at 16 ug/kg/min for 3 mins by echocardiographic analysis (reference value: 2.50 to 4.78 mm); type: functional
Procedure, shortened: (§2)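 Male Sprague-Dawley rats, seven weeks old, anaesthetised with 1.5 % isoflurane given by nosecone. Compound infused through the right internal jugular vein, used as a central venous line. Left ventricular dimensions measured by echocardiography.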

Rattus norvegicus [9] = test: Effect on hemodynamic parameters in Sprague-Dawley rat heart assessed as end-systolic pressure at 8 ug/kg/min (reference value: 87.48 to 97.85 mmHg); type: functional
Rattus norvegicus [10] = test: Positive inotropic activity in Sprague-Dawley rat heart assessed as left ventricular posterior wall thickness end systole at 4 ug/kg/min for 3 mins by echocardiographic analysis (reference value: 2.07 to 2.46 mm); type: functional; procedure, shortened: as §2
Rattus norvegicus [11] = test: Positive inotropic activity in Sprague-Dawley rat heart assessed as heart rate at 4 ug/kg/min for 3 mins by echocardiographic analysis (reference value: 281 to 347 bpm); type: functional
Rattus norvegicus [12] = test: Positive inotropic activity in Sprague-Dawley rat heart assessed as left ventricular internal diameter end diastole at 8 ug/kg/min for 3 mins by echocardiographic analysis (reference value: 5.66 to 7.80 mm); type: functional; procedure, shortened: as §2
Gallus gallus = organism: Gallus gallus; test: Activation of actin-stimulated chicken gizzard smooth muscle myosin S1 fragment ATPase activity at 100 uM after 10 mins by spectrophotometric analysis
Procedure, shortened: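 Chicken gizzard smooth muscle S1 myosin with actin plus tropomyosin at pCa 6.5, in 20 mM Tris HCl pH 7.5, 15 mM KCl, 6 mM MgCl2, 1 mM ATP. Compound at single 100 uM dose, 10 min at room temperature. Cytophos stop; phosphate read at 650 nm. % activity versus blank-corrected DMSO control.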

Rattus norvegicus [13] = test: Positive inotropic activity in Sprague-Dawley rat heart assessed as ejection fraction at 2 to 16 ug/kg/min for 3 mins by echocardiographic analysis; type: functional; procedure, shortened: as §1
Rattus norvegicus [14] = test: Positive inotropic activity in Sprague-Dawley rat heart assessed as left ventricular internal diameter end diastole at 16 ug/kg/min for 3 mins by echocardiographic analysis (reference value: 5.66 to 7.80 mm); type: functional
Rattus norvegicus [15] = test: Positive inotropic activity in Sprague-Dawley rat heart assessed as left ventricular posterior wall thickness end systole at 8 ug/kg/min for 3 mins by echocardiographic analysis (reference value: 2.07 to 2.46 mm); type: functional; procedure, shortened: as §2
Rattus norvegicus [16] = test: Positive inotropic activity in Sprague-Dawley rat heart assessed as left ventricular posterior wall thickness end diastole at 4 ug/kg/min for 3 mins by echocardiographic analysis (reference value: 0.88 to 1.54 mm); type: functional; procedure, shortened: as §2
Rattus norvegicus [17] = test: Positive inotropic activity in Sprague-Dawley rat heart assessed as left ventricular internal diameter end systole at 4 ug/kg/min for 3 mins by echocardiographic analysis (reference value: 2.50 to 4.78 mm); type: functional; procedure, shortened: as §2
Rattus norvegicus [18] = test: Positive inotropic activity in Sprague-Dawley rat heart assessed as left ventricle fractional shortening at 2 to 16 ug/kg/min for 3 mins by echocardiographic analysis; type: functional; procedure, shortened: as §1
Rattus norvegicus [19] = test: Effect on hemodynamic parameters in Sprague-Dawley rat heart assessed as dPdT max at 8 ug/kg/min (reference value: 4162 to 5214 mmHg/s); type: functional
Oryctolagus cuniculus = organism: Oryctolagus cuniculus; test: Activation of actin-stimulated rabbit psoas skeletal muscle myosin S1 fragment ATPase activity at 100 uM after 10 mins by spectrophotometric analysis
Procedure, shortened: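 Rabbit skeletal S1 myosin with actin thin filament complex at pCa 6.5, in 20 mM Tris HCl pH 7.5, 15 mM KCl, 6 mM MgCl2, 1 mM ATP. Compound at single 100 uM dose, 10 min at room temperature. Cytophos stop; phosphate read at 650 nm. % activity versus blank-corrected DMSO control.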

Rattus norvegicus [20] = test: Effect on hemodynamic parameters in Sprague-Dawley rat heart assessed as end-diastolic pressure at 8 ug/kg/min (reference value: 7.68 to 9.83 mmHg); type: functional
Rattus norvegicus [21] = test: Positive inotropic activity in Sprague-Dawley rat heart assessed as left ventricular internal diameter end systole at 8 ug/kg/min for 3 mins by echocardiographic analysis (reference value: 2.50 to 4.78 mm); type: functional; procedure, shortened: as §2
Rattus norvegicus [22] = test: Positive inotropic activity in Sprague-Dawley rat heart assessed as fractional shortening at 8 ug/kg/min for 3 mins by echocardiographic analysis (reference value: 38.60 to 55.81%); type: functional; procedure, shortened: as §1
Rattus norvegicus [23] = test: Effect on hemodynamic parameters in Sprague-Dawley rat heart assessed as dPdT min at 8 ug/kg/min (reference value: -5462 to -4611 mmHg/s); type: functional
Rattus norvegicus [24] = test: Positive inotropic activity in Sprague-Dawley rat heart assessed as left ventricular posterior wall thickness end systole at 16 ug/kg/min for 3 mins by echocardiographic analysis (reference value: 2.07 to 2.46 mm); type: functional; procedure, shortened: as §2
Rattus norvegicus [25] = test: Positive inotropic activity in Sprague-Dawley rat heart assessed as fractional shortening at 4 ug/kg/min for 3 mins by echocardiographic analysis (reference value: 38.60 to 55.81%); type: functional; procedure, shortened: as §1
Rattus norvegicus [26] = test: Positive inotropic activity in Sprague-Dawley rat heart assessed as heart rate at 16 ug/kg/min for 3 mins by echocardiographic analysis (reference value: 281 to 347 bpm); type: functional
Rattus norvegicus [27] = test: Positive inotropic activity in Sprague-Dawley rat heart assessed as left ventricular posterior wall thickness end diastole at 16 ug/kg/min for 3 mins by echocardiographic analysis (reference value: 0.88 to 1.54 mm); type: functional; procedure, shortened: as §2

Row | Activity (Gallus gallus) | SMILES | Activity (Rattus norvegicus [1]) | Activity (Rattus norvegicus [2]) | Activity (Rattus norvegicus [3]) | Activity (Rattus norvegicus [4]) | Activity (Rattus norvegicus [5]) | Activity (Rattus norvegicus [6]) | Activity (Rattus norvegicus [7]) | Activity (Rattus norvegicus [8]) | Activity (Rattus norvegicus [9]) | Activity (Rattus norvegicus [10]) | Activity (Rattus norvegicus [11]) | Activity (Rattus norvegicus [12]) | Activity (Rattus norvegicus [13]) | Activity (Rattus norvegicus [14]) | Activity (Rattus norvegicus [15]) | Activity (Rattus norvegicus [16]) | Activity (Rattus norvegicus [17]) | Activity (Rattus norvegicus [18]) | Activity (Rattus norvegicus [19]) | also measured
1 | -3.7% | O=C(NCCCc1ccccc1)NCc1ccccc1 | 412 bpm | 96.1% | 11.33 mmHg | 272 bpm | 95.44% | 4740 mmHg/s | 94.26 mmHg | 1.58 mm | 96.04 mmHg | 2.24 mm | 395 bpm | 5.97 mm | 18.27% | 5.57 mm | 2.68 mm | 1.62 mm | 3.03 mm | 30.04% | 4644 mmHg/s | Activity (Oryctolagus cuniculus): 1.4%; Activity (Rattus norvegicus [20]): 10.71 mmHg; Activity (Rattus norvegicus [21]): 1.58 mm; Activity (Rattus norvegicus [22]): 73.53%; Activity (Rattus norvegicus [23]): -5583 mmHg/s; Activity (Rattus norvegicus [24]): 3.03 mm; Activity (Rattus norvegicus [25]): 45.67%; Activity (Rattus norvegicus [26]): 412 bpm; Activity (Rattus norvegicus [27]): 1.71 mm
2 | -5.5% | COC(=O)N1CCN(Cc2cccc(NC(=O)Nc3ccc(C)nc3)c2F)CC1 [OMECAMTIV MECARBIL] | 370 bpm | 89.52% | 6.46 mmHg | 297 bpm | 89.17% | 6867 mmHg/s | 108.91 mmHg | 2.55 mm | 104.3 mmHg | 2.81 mm | 368 bpm | 5.97 mm | 13.35% | 6.5 mm | 2.68 mm | 1.36 mm | 2.63 mm | 20.32% | 6143 mmHg/s | Activity (Oryctolagus cuniculus): 2.8%; Activity (Rattus norvegicus [20]): 6.21 mmHg; Activity (Rattus norvegicus [21]): 2.33 mm; Activity (Rattus norvegicus [22]): 61.03%; Activity (Rattus norvegicus [23]): -5547 mmHg/s; Activity (Rattus norvegicus [24]): 2.77 mm; Activity (Rattus norvegicus [25]): 58.9%; Activity (Rattus norvegicus [26]): 367 bpm; Activity (Rattus norvegicus [27]): 1.36 mm
